Results taken from ChEMBL document CHEMBL1141646, “Microwave-assisted synthesis and antimicrobial activities of flavonoid derivatives” (Bioorg Med Chem Lett, 2008).
Values after ≈ are worked out from the molar mass of the structure shown. Active and inactive are the calls of the source. The rule behind the calls is not given here.

Assays:
Format in all cases: functional, organism-based
Aspergillus niger = assay: Antifungal activity against Aspergillus niger NCTC 275 after 4 days; conditions: NCTC 275, 96 h
Method in brief: (§1)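 Compounds were incorporated into agar medium at final concentrations of 200, 100, 50 and 10 µg/mL. A disc of fungal mycelium was placed at the centre of each Petri dish. Plates were incubated at 37 °C until the control plates reached full growth (4 days). Inhibition diameter was then measured and IC50 derived. Values are means of replicates.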

Fusarium oxysporum = assay: Antifungal activity against Fusarium oxysporum after 4 days; conditions: 96 h; method in brief: as §1
Escherichia coli = assay: Antibacterial activity against Escherichia coli by paper disc diffusion method
Staphylococcus aureus [1] = assay: Antibacterial activity against methicillin-resistant Staphylococcus aureus NCTC 10442 by paper disc diffusion method
Staphylococcus aureus [2] = assay: Antibacterial activity against methicillin-resistant Staphylococcus aureus NCTC 10442 assessed as protein content after 3 hrs by bradford method; conditions: NCTC 10442, 3 h
Method in brief: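 MRSA exposed to compounds dissolved in DMSO, with a DMSO-only negative control and gentamycin at the same concentrations in sterile water as positive control. Incubated 3 h at 37 °C; growth read as protein content by the Bradford method and plotted against compound concentration.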

`O=c1cc(-c2cc(C(F)(F)F)cc(C(F)(F)F)c2)oc2ccc(Br)cc12` was tested, and the IC50 (Aspergillus niger) was 60.3 µg/mL (≈ 138 µM) and the IC50 (Fusarium oxysporum) was 65.2 µg/mL (≈ 149 µM).
`COc1ccc2oc(-c3ccc(Cl)cc3)cc(=O)c2c1` showed an IC50 (Aspergillus niger) of 41.9 µg/mL (≈ 146 µM) and an IC50 (Fusarium oxysporum) of 1430 µg/mL (≈ 4980 µM).
With `O=c1cc(-c2ccc(F)cc2)oc2ccc(Br)cc12` the IC50 (Aspergillus niger) was 142 µg/mL (≈ 444 µM) and the IC50 (Fusarium oxysporum) was 682 µg/mL (≈ 2140 µM).
`O=c1cc(-c2ccc(Cl)cc2)oc2ccc(Br)cc12` showed an IC50 (Aspergillus niger) of 157 µg/mL (≈ 469 µM) and an IC50 (Fusarium oxysporum) of 282 µg/mL (≈ 840 µM).
`COc1ccc2oc(C3CCCCC3)cc(=O)c2c1` was tested, and the Activity (Escherichia coli) was “inactive”, the Activity (Staphylococcus aureus [1]) was “Active” and the IC50 (Staphylococcus aureus [2]) was 69.6 µg/mL (≈ 269 µM). The IC50 (Aspergillus niger) was 58.9 µg/mL (≈ 228 µM) and the IC50 (Fusarium oxysporum) was 117 µg/mL (≈ 452 µM).
Work on `COc1ccc2c(=O)cc(-c3ccc(Br)cc3)oc2c1` yielded an IC50 (Aspergillus niger) of 28.2 µg/mL (≈ 85.2 µM) and an IC50 (Fusarium oxysporum) of 176 µg/mL (≈ 531 µM).
`O=c1cc(C2CCCCC2)oc2ccc(Br)cc12` was tested, and the Activity (Escherichia coli) was “inactive”, the Activity (Staphylococcus aureus [1]) was “Active” and the IC50 (Staphylococcus aureus [2]) was 12000 µg/mL (≈ 39100 µM). The IC50 (Aspergillus niger) was 90.4 µg/mL (≈ 294 µM) and the IC50 (Fusarium oxysporum) was 107 µg/mL (≈ 347 µM).
Compound `O=c1cc(-c2ccccc2)oc2ccc(Br)cc12` [6-BROMOFLAVONE] has an IC50 (Aspergillus niger) of 77.1 µg/mL (≈ 256 µM) and an IC50 (Fusarium oxysporum) of 26900 µg/mL (≈ 89400 µM).
For `COc1ccc2oc(-c3cc(C(F)(F)F)cc(C(F)(F)F)c3)cc(=O)c2c1`, the IC50 (Aspergillus niger) was 93.4 µg/mL (≈ 241 µM) and the IC50 (Fusarium oxysporum) was 177 µg/mL (≈ 457 µM).
Compound `COc1ccc(-c2cc(=O)c3cc(Br)ccc3o2)cc1` has an IC50 (Aspergillus niger) of 83.4 µg/mL (≈ 252 µM) and an IC50 (Fusarium oxysporum) of 2250 µg/mL (≈ 6790 µM).
`COc1ccc2c(=O)cc(-c3cc(Cl)cc(Cl)c3)oc2c1` was tested, and the IC50 (Aspergillus niger) was 178 µg/mL (≈ 553 µM) and the IC50 (Fusarium oxysporum) was 10600 µg/mL (≈ 33000 µM).
